Data taken from ChEMBL document CHEMBL1151177, “Antiviral flavonoids from the seeds of Aesculus chinensis” (J Nat Prod, 2004).
Converted amounts (≈) assume the structure as drawn.

Assays:
[1] = test system: Influenza A virus; experiment: Antiviral activity against influenza virus type A H1N1 in MDCK cells assessed as inhibition of virus-induced cytopathic effect; format: functional, organism-based
In short: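 Two-fold serial dilutions were applied to cell monolayers, starting at the maximal noncytotoxic concentration. An equal volume of virus at 100 TCID50/mL was added, with an untreated infected control. Plates were held at 37 °C, humidified, for 2–5 days. CPE was scored 0–4 and expressed as percent of virus control. IC50 (µg/mL), the concentration halving CPE, was read from graphic plots.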

[2] = Selectivity index, ratio of CC50 for MDCK cells to IC50 for influenza virus type A H1N1; format: functional
In short: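 SI was computed as CC50/IC50. CC50 came from microscopic morphology scoring (0–4) of monolayers after 2–5 days at 37 °C. IC50 came from CPE scoring of cells infected at 100 TCID50/mL and treated with two-fold dilutions for 2–5 days at 37 °C. Both values were read from graphic plots.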

O=c1c(O[C@@H]2O[C@H](CO)[C@@H](O)[C@H](O)[C@H]2O[C@@H]2OC[C@@H](O)[C@H](O)[C@H]2O)c(-c2ccc(O)cc2)oc2cc(O)cc(O)c12
CC50 [1]: 46.9 µg/mL (≈ 80.8 µM) | IC50 [1]: > 100 µg/mL | Ratio CC50/IC50 [2]: <0.5

O=c1c(O[C@@H]2O[C@H](CO[C@@H]3O[C@H](CO)[C@@H](O)[C@H](O)[C@H]3O)[C@@H](O)[C@H](O)[C@H]2O[C@@H]2OC[C@@H](O)[C@H](O)[C@H]2O)c(-c2ccc(O)cc2)oc2cc(O)cc(O)c12
CC50 [1]: 107 µg/mL (≈ 144 µM) | IC50 [1]: > 100 µg/mL | Ratio CC50/IC50 [2]: <1.1

O=c1c(O[C@@H]2O[C@H](CO)[C@@H](O)[C@H](O)[C@H]2O[C@@H]2OC[C@@H](O)[C@H](O)[C@H]2O)c(-c2ccc(O)c(O)c2)oc2cc(O)cc(O)c12
CC50 [1]: 198 µg/mL (≈ 331 µM) | IC50 [1]: > 200 µg/mL | Ratio CC50/IC50 [2]: <1

O=c1c(O[C@@H]2O[C@H](CO)[C@@H](O)[C@H](O)[C@H]2O[C@@H]2OC[C@@H](O)[C@H](O)[C@H]2O)c(-c2ccc(O)c(O[C@@H]3O[C@H](CO)[C@@H](O)[C@H](O)[C@H]3O)c2)oc2cc(O)cc(O)c12
CC50 [1]: > 322 µg/mL | IC50 [1]: > 500 µg/mL

C[C@@H]1O[C@@H](Oc2c(-c3ccc(O)cc3)oc3cc(O)cc(O)c3c2=O)[C@H](O)[C@H](O)[C@H]1O[C@@H]1O[C@H](CO)[C@@H](O)[C@H](O)[C@H]1O
CC50 [1]: 375 µg/mL (≈ 631 µM) | IC50 [1]: > 500 µg/mL | Ratio CC50/IC50 [2]: <0.8

COc1ccc(-c2oc3cc(O)cc(O)c3c(=O)c2O[C@@H]2O[C@H](CO)[C@@H](O)[C@H](O)[C@H]2O[C@@H]2OC[C@@H](O)[C@H](O)[C@H]2O)cc1O[C@@H]1O[C@H](CO)[C@@H](O)[C@H](O)[C@H]1O [AESCUFLAVOSIDE A]
CC50 [1]: 322 µg/mL (≈ 417 µM) | IC50 [1]: > 500 µg/mL | Ratio CC50/IC50 [2]: <0.6

C[C@@H]1O[C@@H](OC[C@H]2O[C@@H](Oc3c(-c4ccc(O)c(O[C@@H]5O[C@H](CO)[C@@H](O)[C@H](O)[C@H]5O)c4)oc4cc(O)cc(O)c4c3=O)[C@H](O[C@@H]3OC[C@@H](O)[C@H](O)[C@H]3O)[C@@H](O)[C@@H]2O)[C@H](O)[C@H](O)[C@H]1O [AESCUFLAVOSIDE]
CC50 [1]: 108 µg/mL (≈ 119 µM) | IC50 [1]: > 100 µg/mL | Ratio CC50/IC50 [2]: <1.1

O=c1c(O[C@@H]2O[C@H](CO)[C@@H](O)[C@H](O)[C@H]2O)c(-c2ccc(O)cc2)oc2cc(O)cc(O)c12 [ASTRAGALIN]
CC50 [1]: 392 µg/mL (≈ 875 µM) | IC50 [1]: 24.5 µg/mL (≈ 54.6 µM) | Ratio CC50/IC50 [2]: 16

O=c1c(O[C@@H]2O[C@H](CO)[C@@H](O)[C@H](O)[C@H]2O)c(-c2ccc(O)c(O)c2)oc2cc(O)cc(O)c12 [ISOQUERCETIN]
CC50 [1]: > 400 µg/mL | IC50 [1]: > 500 µg/mL

NC(=O)c1ncn([C@@H]2O[C@H](CO)[C@@H](O)[C@H]2O)n1 [RIBAVIRIN]
CC50 [1]: > 125 µg/mL | IC50 [1]: 62.5 µg/mL (≈ 256 µM)

O=c1c(O[C@@H]2O[C@H](CO)[C@H](O)[C@H](O)[C@H]2O)c(-c2ccc(O)cc2)oc2cc(O)cc(O)c12 [TRIFOLIN]
CC50 [1]: 215 µg/mL (≈ 480 µM) | IC50 [1]: > 300 µg/mL | Ratio CC50/IC50 [2]: <0.7
